TCR CD3 inh = blocks the human TCR-CD3 interaction | TAMRA-labeled TCR probe fluorescence, biochemical | 360,000 tested, 0.37% active | inhibition, % at 9.4 µM;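 further: recombinant mutant TCR 2C K166C tagged with TAMRA read by polarization; 0% = receptor in buffer alone and 100% = receptor with positive control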
SIAE primary = human SIAE inhibition, primary screen; Q9HAT2; SIAE FP-Rh probe binding, fluorescence polarization; inhibition, % at 9.66 µM; 370,000 tested, 0.69% active; AID 1053197;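 active means inhibition above a cutoff: mean of compounds within the control limits plus 3 SD of those, cut at about 17% in these data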;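 further: 0% = plate median of compound wells and 100% = probe without SIAE protein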
DDE Tn7 FP inh = disrupts Tn7 cyclic peptide binding to fibrin D-Dimer-E complex; P02675; FP displacement of FITC-Tn7 peptide from fibrin DD(E); 0% = median of compound wells per plate; inhibition, % at 8.3 µM; 370,000 tested, 0.13% active; AID 720508;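 active means inhibition above the mean of compounds falling within the control limits plus 3 SD of them, cut at about 14% in these data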;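 further: 0% = plate median of compound wells and 100% = 10 µM Aha-Tn7 peptide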
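Assay system: human fibrin DD(E). Input: DD(E) 2 µM final. Medium: Tris buffer with calcium and detergent, pH 7.8. Compound dosing: single point at 8.3 µM. Timing: 10 min plus 3 h, room temperature. Technique: fluorescence polarization of the labelled Tn7 tracer. Read-out: percent inhibition. Replicates: singlicate testing.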
HTRA1 inh = blocks human HTRA1 serine peptidase; Q92743; recombinant HTRA1, FP-rhodamine activity-based probe, fluorescence polarization; inhibition, % at 5.96 µM; 340,000 tested, 0.5% active; AID 504803; in the data active means inhibition above about 36%;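 further: 0% = enzyme with DMSO and 100% = wells lacking enzyme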
Tn6 DDE FP = disrupts Tn6 cyclic peptide binding to fibrin D-Dimer-E complex. 370,000 tested, 0.21% active. Fibrin DD(E) TRITC-Tn6 fluorescence polarization displacement. inhibition, % at 8.3 µM. P02675;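 active means inhibition above a per-campaign cutoff: mean of compounds within control limits plus 3 SD, cut at about 15% in these data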;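 further: 0% = median of all compound wells on the plate and 100% = blocking peptide control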
ABHD4 inh = inhibitors of mouse ABHD4; purified mABHD4, FP-Rh probe fluorescence polarization; inhibition, % at 8.92 µM; 370,000 tested, 0.54% active;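 active means inhibition exceeding the mean over every tested compound plus 3 SD, cut at about 30% in these data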;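 further: 0% = plate median of compound wells and 100% = S159A mutant with DMSO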
Target sequence (Q8VD66 whole entry, looked up): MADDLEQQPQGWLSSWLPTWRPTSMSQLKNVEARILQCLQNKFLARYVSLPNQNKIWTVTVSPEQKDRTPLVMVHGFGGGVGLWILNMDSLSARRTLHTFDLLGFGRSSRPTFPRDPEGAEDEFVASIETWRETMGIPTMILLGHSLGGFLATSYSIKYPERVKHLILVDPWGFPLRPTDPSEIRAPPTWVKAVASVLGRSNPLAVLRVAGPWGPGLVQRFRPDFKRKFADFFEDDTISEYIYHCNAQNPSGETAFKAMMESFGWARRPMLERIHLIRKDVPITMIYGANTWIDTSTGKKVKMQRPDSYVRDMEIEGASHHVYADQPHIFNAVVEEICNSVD
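Test system: mouse ABHD4 enzyme, wild type. Reagent: FP-Rh fluorescent activity-based probe, added after compound pre-incubation. Timing: pre-incubation 45 min, probe exposure 60 min, at 25 °C. Technique: FP readout, ex 525 nm / em 598 nm. Benchmarks: high control S159A mutant with DMSO, low control median of compound wells.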
HTRA1 conf = HTRA1 (human) inhibition, confirmation | shares compounds with HTRA1 inh | recombinant HTRA1, FP-rhodamine activity-based probe, fluorescence polarization | inhibition, % at 5.96 µM | 1,600 tested, 66% active | AID 540248;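 active means mean inhibition over three repeats above a set limit taken from the earlier primary screen, cut at about 37% in these data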;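 further: 0% = HTRA1 with DMSO and 100% = wells lacking HTRA1; inhibitors block probe binding so polarization drops and inhibition rises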
BSA probe FL = counter-screen for TCR-CD3 interaction inhibitors: BSA probe; shares compounds with TCR CD3 inh; TAMRA-labeled BSA probe fluorescence counterscreen; inhibition, % at 9.4 µM; 1,200 tested, 10% active; AID 652035; in the data active means inhibition above about 23%;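 further: 0% = buffer low control and 100% = reference high control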
TCR-CD3 conf = confirmation of human TCR-CD3 interaction inhibitors; shares compounds with TCR CD3 inh; TAMRA-labeled TCR probe fluorescence binding assay; inhibition, % at 9.4 µM; 1,200 tested, 48% active
Tn7 DDE conf = confirmation of inhibitors of Tn7 binding to human fibrin DD(E) | FP displacement of TRITC-Tn7 peptide from DD(E); 0% set at plate's compound-well median | inhibition, % at 8.3 µM | 460 tested, 5% active | shares compounds with DDE Tn7 FP inh;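 active means inhibition above the campaign cutoff, the mean of compounds within control limits plus 3 SD, cut at about 14% in these data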;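 further: 100% = median FP of high control wells holding Aha-Tn7 inhibitor peptide; displacers lower polarization since freed probe rises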
Tn7 DDE ctr = counter-screen for inhibitors of Tn7 peptide binding to fibrin DD(E) | shares compounds with DDE Tn7 FP inh | TRITC-Tn7 probe displacement, fluorescence polarization | inhibition, % at 8.3 µM | 460 tested, 3% active | AID 720633;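 active means inhibition above the cutoff, the mean of compounds lying between the control bounds plus 3 SD of those compounds, cut at about 17% in these data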;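 further: 0% = median of compound sample wells and 100% = excess unlabeled Aha-Tn7 peptide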
DDE Tn6 FP ctr = counter-screen for inhibitors of Tn6 peptide binding to fibrin DD(E) | shares compounds with Tn6 DDE FP | TRITC-Tn6 fluorescence polarization displacement; 0% = median of compound wells, not DMSO | inhibition, % at 8.3 µM | 680 tested, 2% active | AID 720621;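 active means inhibition above the mean of test compounds lying between the control limits plus 3 SD of those, cut at about 14% in these data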;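 further: 0% = median of compound wells and 100% = wells with Aha-Tn7 blocking peptide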
DDE Tn6 confirm = confirmation of inhibitors of Tn6 binding to human fibrin DD(E). shares compounds with Tn6 DDE FP. FP displacement of TRITC-Tn6 peptide from DD(E); 0% = per-plate median of test wells. inhibition, % at 8.3 µM. 680 tested, 10% active;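 active means inhibition above the mean of compounds lying within the control limits plus 3 SD, cut at about 16% in these data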;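 further: 100% = high control wells holding a competing inhibitor peptide at 10 µM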
mABHD4 conf = confirmation of mouse ABHD4 inhibitors; shares compounds with ABHD4 inh; purified mABHD4, FP-Rh probe fluorescence polarization; inhibition, % at 8.92 µM; 1,800 tested, 55% active;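 active means mean inhibition across replicates above the hit cutoff set in the primary screen, cut at about 30% in these data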;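 further: 0% = wild-type ABHD4 with DMSO and 100% = catalytically dead S159A mutant with DMSO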
SIAE inh conf = confirmation of human SIAE inhibitors; shares compounds with SIAE primary; SIAE FP-Rh activity-based probe, fluorescence polarization; inhibition, % at 9.66 µM; 2,300 tested, 13% active; AID 1117263;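 active means mean inhibition of the replicates above the hit cutoff set in the primary screen, cut at about 17% in these data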;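 further: 0% = SIAE with DMSO and probe and 100% = probe without SIAE; inhibitors lower polarization as more probe stays unbound to SIAE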
The depositor's hits bear a star; x = no result shown. Compounds with a hit are over-represented: about 1.8% of the library has one in this group of screens. Unless noted, no stated cut-off is given here; in the data, active means inhibition above about 19%; inactive means the rest.

SMILES	TCR CD3 inh	SIAE primary	DDE Tn7 FP inh	HTRA1 inh	Tn6 DDE FP	ABHD4 inh	HTRA1 conf	SIAE inh conf	others
NC1=[N+](Cc2ccccc2)C[C@H]2C(=C3CCCC[C@H]3n3c(=O)n(-c4ccccc4)c(=O)n32)N1	x	0	-7	x	-5	2	x	x
C=CCN1C(C(=O)OC)CN(Cc2cn(Cc3ccc(F)cc3)nn2)CCS1(=O)=O (stereo not drawn)	x	0	-2	x	-5	2	x	x
CNc1ccc2c3c(cccc13)C(=O)N(C)C2=O	83*	70*	-6	84*	47*	103*	75*	66*	BSA probe FL=138*;TCR-CD3 conf=104*;DDE Tn6 FP ctr=53*;DDE Tn6 confirm=43*;mABHD4 conf=119*
O=C(O)/C=C\C(=O)Nc1ccc(N2CCN(c3cccc(Cl)c3)CC2)cc1	21*	26*	3	52*	3	42*	40*	1	BSA probe FL=0;TCR-CD3 conf=4;mABHD4 conf=21
COc1ccc(C)cc1NC(=O)NNC(=O)c1cc2ccccc2cc1O	22*	5	0	42*	-4	5	35	x	BSA probe FL=-2;TCR-CD3 conf=26*
C=CCN1C(=O)[C@@H](CC(=O)NCc2ccccc2)[C@]2(C(=O)OC)CCCCC=C12	x	2	0	x	-1	-9	x	x
c1cc2c3c(cccc3c1)NC1(CCC3(CC1)Nc1cccc4cccc(c14)N3)N2	0	38*	-2	56*	1	17	55*	3
O=S(=O)(Nc1nc2ccccc2nc1NCc1ccco1)c1ccc(Cl)cc1	1	-6	7	8	1	-3	x	x
O=C(Nc1cccnc1Cl)c1cccs1	12	-2	-11	-3	2	-4	x	x
Cc1ccccc1NC(=O)Cc1nc(COC(=O)c2ccc([N+](=O)[O-])cc2)cs1	4	-4	4	1	-1	25	x	x
CCOc1ccc(CCN2C(=S)N([C@@H](Cc3ccc(O)cc3)CN3CCCC3CN3C(=S)NC[C@@H]3Cc3ccc(O)cc3)C[C@@H]2CC(C)C)cc1 (stereo partly drawn)	5	-35	2	-75	-8	-20	x	x
Oc1ccc2ccccc2c1/C=C/c1ccc2c(Br)cc(Br)c(O)c2n1	-9	23*	-6	66*	-24	34*	69*	16	mABHD4 conf=21
CCOc1cc(/C=N/Nc2ccc(S(=O)(=O)Nc3ccccc3C(=O)O)cc2[N+](=O)[O-])cc(Cl)c1O	2	32*	-4	75*	-6	73*	68*	16	mABHD4 conf=86*

From PubChem BioAssay
